Rin1 Abl inh: human Rin1-Abl interaction inhibition; TR-FRET Rin1/Abl binding, biochemical; inhibition, % at 7.35 µM; 0.4% of 360,000 active; AID 588664; in the data active = inhibition above about 5%, passing the limit was not always enough
UBC13 polyUb: human UBC13 polyubiquitination inhibition. 0.47% of 330,000 active. inhibition, % at 20 µM. UBC13 polyubiquitin chain formation, TR-FRET; in the data active = inhibition above about 45%, passing the limit was not always enough
Target sequence (P61088 whole entry, looked up): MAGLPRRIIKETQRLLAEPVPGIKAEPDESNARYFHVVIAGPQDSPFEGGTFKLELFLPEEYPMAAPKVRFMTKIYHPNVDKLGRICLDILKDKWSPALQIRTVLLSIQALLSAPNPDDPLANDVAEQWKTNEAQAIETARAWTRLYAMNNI
PAD4 FP inh: inhibitors of human PAD4 | inhibition, % at 6.36 µM | recombinant PAD4, RCA probe fluorescence polarization | Q9UM07 | AID 485272 | 0.41% of 330,000 active;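 active = percent inhibition above a cutoff equal to the mean of all tested compounds plus 3 SD, cut at about 15% in these data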
Apaf1 inhib: inhibitors of human Apaf-1 apoptosome | O14727 | 0.71% of 330,000 active | AID 489030 | reconstituted apoptosome caspase-3 activity, DEVD-Rh110 fluorescence | inhibition, % at 20 µM; active = inhibition of at least 40% at 20 µM
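Medium: Hepes buffer, pH 7.5 / System: biochemical Apaf-1 apoptosome reconstitution / Measured by: Rh110 fluorescence, excitation 480 nm, emission 540 nm / Times: compound with Apaf-1, dATP, procaspase-3 30 min, then 50 min reaction, room temperature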
GSTO1 inh: counter-screen for RBBP9 inhibitors: inhibitors of human GSTO1. P78417. recombinant GSTO1, activity-based probe fluorescence polarization. inhibition, % at 5.96 µM. 1.1% of 300,000 active. AID 1974;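 active = inhibition above the campaign mean inhibition plus 3 SD, cut at about 35% in these data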
SUMO HTRF inh: inhibitors of human SUMOylation (UBC9); P63279; HTRF SUMOylation assay, SAE1/SAE2 + UBC9, in vitro; AID 2006; 0.36% of 290,000 active; inhibition, % at 35 µM; in the data active = inhibition above about 50%, passing the limit was not always enough
Target sequence (P63279 whole entry, looked up): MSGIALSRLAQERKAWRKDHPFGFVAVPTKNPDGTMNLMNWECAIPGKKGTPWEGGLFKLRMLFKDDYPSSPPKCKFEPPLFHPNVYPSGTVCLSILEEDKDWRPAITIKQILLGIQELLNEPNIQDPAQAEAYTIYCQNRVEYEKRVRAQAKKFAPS
Of the large screens only hits and unclear results are named; the others gave an inactive call. Hits are enriched below; roughly 2.2% of the tested compounds scored in any of these assays.

Nc1ccc(N2CCCCCC2)cc1	PAD4 FP inh 42.7, Apaf1 inhib 92.9, GSTO1 inh 77.6, SUMO HTRF inh 62.1 (no result: Rin1 Abl inh)
O=C(CSc1nc2ccccc2c(=O)n1-c1ccc(F)cc1F)NC1CCS(=O)(=O)C1 (centres undefined)	none (no result: UBC13 polyUb, PAD4 FP inh, Apaf1 inhib, GSTO1 inh, SUMO HTRF inh)
Nc1ccc2c(c1)C/C(=C/c1ccco1)C2=O	SUMO HTRF inh 85
CCN(CC)CCNC(=O)c1cc2c(=O)n(C)c3ccccc3c2n1C	UBC13 polyUb 47.6
NC(=O)CC(NC(=O)Cc1cccc2ccccc12)c1ccc(NC2CCCCCC2)c([N+](=O)[O-])c1 (centres undefined)	SUMO HTRF inh 61
C[C@H](NC(=O)c1[nH]cnc1C(=O)N[C@@H](C)CO)c1ccccc1	none (no result: UBC13 polyUb, PAD4 FP inh, Apaf1 inhib, GSTO1 inh, SUMO HTRF inh)
CCC(Sc1nc2ccccc2o1)C(=O)Nc1nnc(C)s1 (centres undefined)	GSTO1 inh 44
COC(=O)[C@H](Cc1ccccc1)NC(=O)/C=C/[C@H]1O[C@@H](n2cc(C)c(=O)[nH]c2=O)C[C@@H]1O	none (no result: UBC13 polyUb, PAD4 FP inh, Apaf1 inhib, GSTO1 inh, SUMO HTRF inh)
COc1ccccc1CNc1nc(Nc2cccc(-c3cnco3)c2)c2sccc2n1	none (no result: UBC13 polyUb, PAD4 FP inh, Apaf1 inhib, GSTO1 inh, SUMO HTRF inh)
O=C(COC(=O)c1ccc(NS(=O)(=O)c2cccs2)cc1)Nc1nc2c(F)c(F)c(F)cc2s1	SUMO HTRF inh 80.5 (no result: UBC13 polyUb, PAD4 FP inh, Apaf1 inhib, GSTO1 inh)
O=C1Nc2cc(C(=O)NCCCN3CCCC3)ccc2S/C1=C\c1ccccc1	none
COc1ccc(NC(=O)CCCn2c(=S)[nH]c3ccccc3c2=O)cc1	none
COc1ccc(S(=O)(=O)Nc2cccc3c2O[C@H](CN(C)Cc2ccccc2)[C@@H](C)CN([C@H](C)CO)C3=O)cc1	Apaf1 inhib 53.0 (no result: GSTO1 inh, SUMO HTRF inh)
COc1cc(NC(=O)CN2C(=O)NC3(CCOc4ccccc43)C2=O)cc(OC)c1 (centres undefined)	Apaf1 inhib 58.5 (no result: GSTO1 inh, SUMO HTRF inh)
CC(=O)Nc1ccccc1-c1cccc2nccn12	none (no result: UBC13 polyUb, PAD4 FP inh, Apaf1 inhib, GSTO1 inh, SUMO HTRF inh)
CCOc1ccccc1N(C)C(=O)CCS(=O)(=O)c1ccc2c(c1)NC(=O)C(C)S2 (centres undefined)	none
O=C(COC(=O)Cc1ccc(Cl)cc1)Nc1ccccc1-c1ccccc1	GSTO1 inh 36
COc1ccc(C(=O)NC(CCSC)C(=O)NC2CC2)cc1 (centres undefined)	none (no result: GSTO1 inh, SUMO HTRF inh)
COc1cc(/C=C2\C(=O)N(c3cccc(C(=O)O)c3)N=C2C)ccc1OCc1ccccc1	none (no result: UBC13 polyUb, PAD4 FP inh, Apaf1 inhib, GSTO1 inh, SUMO HTRF inh)
CC(C)(CNC(=O)c1cc2c(s1)CCCC2)N1CCOCC1	none (no result: SUMO HTRF inh)
Cc1cc([N+](=O)[O-])nn1CCCC(=O)Nc1c(C)n(C)n(-c2ccccc2)c1=O	none
Fc1ccc(-c2nc3cnccn3c2NC2CCCC2)cc1	SUMO HTRF inh 54.4
Cc1ccc(/C=N/NC(=O)c2nnn(-c3nonc3N)c2C(C)C)s1	none
CC1=Cc2ccccc2C(C#N)N1C(=O)c1ccccc1 (centres undefined)	none
O=C(CNC(=O)c1ccc(OC(F)F)cc1)Nc1cccc(S(=O)(=O)N2CCCC2)c1	none (no result: SUMO HTRF inh)
Nc1c(C(=O)N/N=C/c2cccnc2)oc2nc(-c3ccco3)cc(-c3ccco3)c12	SUMO HTRF inh 94.7
O=C(COC(=O)c1cc(NS(=O)(=O)c2cccs2)ccc1O)Nc1cc(Cl)ccc1Cl	SUMO HTRF inh 68.6
O=C(O)/C(=C/c1ccc(Cl)c([N+](=O)[O-])c1)c1ccc(S(=O)(=O)N2CCCCC2)s1	none (no result: UBC13 polyUb, PAD4 FP inh, Apaf1 inhib, GSTO1 inh, SUMO HTRF inh)
Cc1ccccc1-c1nc2cc(N)ccc2o1	SUMO HTRF inh 65.0
COc1ccccc1N1CCN(S(=O)(=O)CCNC(=O)Cc2ccc(F)cc2)CC1	none (no result: SUMO HTRF inh)
COc1cc(C(O)c2nc(-c3cccs3)cs2)ccc1F (centres undefined)	none (no result: UBC13 polyUb, PAD4 FP inh, Apaf1 inhib, GSTO1 inh, SUMO HTRF inh)
O=C(Nc1cccc([N+](=O)[O-])c1)NN1CCCCCC1	none (no result: UBC13 polyUb, PAD4 FP inh, Apaf1 inhib, GSTO1 inh, SUMO HTRF inh)
NC(=S)N=Nc1c(O)[nH]c2c(Cl)cc(Cl)cc12	none (no result: UBC13 polyUb, PAD4 FP inh, Apaf1 inhib, GSTO1 inh, SUMO HTRF inh)
COc1cc(/C=C2/C(=O)N(c3ccc(C(=O)O)cc3)N=C2C)cc(OC)c1O	Apaf1 inhib 77.6 (no result: PAD4 FP inh, GSTO1 inh)
COc1ccc(Cn2cc(C(=O)c3ccccc3)c(=O)c3cc(OC)ccc32)cc1	none
O=C1/C(=C/c2ccco2)CCc2ccccc21	none
Nn1cnnc1N/N=C\c1ccc(-c2ccccc2[N+](=O)[O-])o1	SUMO HTRF inh 98.5 (no result: UBC13 polyUb, PAD4 FP inh, Apaf1 inhib, GSTO1 inh)
CCOc1ccc(NC(=O)CN(C)C(=O)c2ccccc2OCc2cccc(C)c2)cc1OCC	Apaf1 inhib 46.1 (no result: GSTO1 inh, SUMO HTRF inh)
CC(NC(=O)CCl)c1ccc(Cl)c(Cl)c1 (centres undefined)	GSTO1 inh 96.4
O=C(N/N=C/c1ccc(Br)cc1)c1cc[n+](Cc2ccccc2)cc1	none
Cc1ccc(NC(=O)COC(=O)c2ccc([N+](=O)[O-])s2)c(C)c1	GSTO1 inh 35.0
O=C(CCCCCNC(=O)c1ccccc1)N=Nc1c(O)[nH]c2c(Br)cc(Br)cc12	GSTO1 inh 56.8 (no result: Rin1 Abl inh)
C/C(=N\NC(=O)CSCc1ccccc1Cl)c1cc(O)ccc1O	GSTO1 inh 40.4
c1nnc(NCNc2nncs2)s1	none (no result: UBC13 polyUb, PAD4 FP inh, Apaf1 inhib, GSTO1 inh, SUMO HTRF inh)

High-throughput results (PubChem BioAssay)
